Reference: ChEMBL document CHEMBL2021854, “2-Aminopyrimidine based 4-aminoquinoline anti-plasmodial agents. Synthesis, biological activity, structure-activity relationship and mode of action studies” (Eur J Med Chem, 2012)

How the values were obtained:
Plasmodium falciparum [1] = assay: Antiplasmodial activity chloroquine-sensitive Plasmodium falciparum 3D7 infected in human A+ erythrocytes assessed as inhibition of [3H]-hypoxanthine incorporation after 24 hrs by scintillation counting; format: functional, organism-based
Plasmodium falciparum [2] = assay: Resistant factor, ratio of IC50 for chloroquine-resistant Plasmodium falciparum K1 to IC50 for chloroquine-sensitive Plasmodium falciparum 3D7; format: functional
In short: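 Resistance factor computed as IC50 against K1 divided by IC50 against 3D7, both from the [3H]hypoxanthine incorporation assay.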

MDCK = assay: Cytotoxicity against MDCK cells assessed as cell viability by colorimetric formazan-based MTS assay; design: species or system Canis lupus familiaris; conditions: dog, mdck
In short: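 Cytotoxicity on MDCK cells; 50% cytotoxic concentration from cell viability measured by colorimetric formazan-based MTS assay.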

[3] = Selectivity index, ratio of CC50 for MDCK cells to IC50 for chloroquine-resistant Plasmodium falciparum K1; format: functional
In short: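 Selectivity index computed as MTS-based CC50 on MDCK cells divided by IC50 against P. falciparum K1.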

Human respirovirus 3 = assay: Antiviral activity against Parainfluenza-3 virus infected in african green monkey Vero cells assessed as inhibition of virus-induced cytopathogenicity after 4 days; format: functional, organism-based; conditions: Human respirovirus 3, Vero, 96 h
In short: (§1)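 Confluent HEL, Vero or HeLa monolayers were inoculated with 100 CCID50 of virus in the presence of varying concentrations of compound. Cytopathicity was scored when it reached completion in untreated, virus-infected control cultures.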

Sindbis virus = assay: Antiviral activity against Sindbis virus infected in african green monkey Vero cells assessed as inhibition of virus-induced cytopathogenicity after 4 days; format: functional, organism-based; conditions: 96 h; in short: as §1
Coxsackievirus B4 = assay: Antiviral activity against Coxsackie virus B4 infected in african green monkey Vero cells assessed as inhibition of virus-induced cytopathogenicity after 4 days; format: functional, organism-based; conditions: Enterovirus B, 96 h; in short: as §1
Punta Toro virus = assay: Antiviral activity against Punta Toro virus infected in african green monkey Vero cells assessed as inhibition of virus-induced cytopathogenicity after 4 days; format: functional, organism-based; conditions: 96 h; in short: as §1
Human alphaherpesvirus 1 [4] = assay: Antiviral activity against HSV1 KOS infected in HEL cells assessed as inhibition of virus-induced cytopathogenicity after 4 days; format: functional, organism-based; conditions: Human alphaherpesvirus 1, KOS, 96 h
In short: (§2)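 Confluent HEL or HeLa monolayers infected with 100 CCID50 of virus in the presence of varying compound concentrations.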

Human alphaherpesvirus 2 = assay: Antiviral activity against HSV2 G infected in HEL cells assessed as inhibition of virus-induced cytopathogenicity after 4 days; format: functional, organism-based; conditions: Human alphaherpesvirus 2, strain G, 96 h; in short: as §1
[5] = test system: Vesicular stomatitis virus; assay: Antiviral activity against Vesicular stomatitis virus infected in HEL cells assessed as inhibition of virus-induced cytopathogenicity after 4 days; format: functional, organism-based; conditions: 96 h; in short: as §2
Human alphaherpesvirus 1 [6] = assay: Antiviral activity against thymidine kinase-deficient acyclovir-resistant HSV1 KOS infected in HEL cells assessed as inhibition of virus-induced cytopathogenicity after 4 days; format: functional, organism-based; conditions: Human alphaherpesvirus 1, KOS, 96 h; in short: as §2
[7] = test system: Vesicular stomatitis virus; assay: Antiviral activity against Vesicular stomatitis virus infected in HeLa cells assessed as inhibition of virus-induced cytopathogenicity after 4 days; format: functional, organism-based; conditions: 96 h; in short: as §2
[8] = test system: Respiratory syncytial virus; assay: Antiviral activity against Respiratory syncytial virus infected in human HeLa cells assessed as inhibition of virus-induced cytopathogenicity after 4 days; format: functional, organism-based; conditions: 96 h; in short: as §1
Influenza A virus [9] = assay: Antiviral activity against Influenza A virus H1N1 infected in MDCK cells assessed as reduction visual scoring of virus-induced cytopathogenicity after 4 days; format: functional, organism-based; conditions: 96 h
In short: (§3)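 MDCK monolayers infected with 100 CCID50 of influenza A (H1N1 or H3N2) or influenza B, with varying compound concentrations. Cytopathicity read when untreated infected controls reached complete CPE.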

Influenza B virus [10] = assay: Antiviral activity against Influenza B virus infected in MDCK cells assessed as reduction visual scoring of virus-induced cytopathogenicity after 4 days; format: functional, organism-based; conditions: 96 h; in short: as §3
Influenza A virus [11] = assay: Antiviral activity against Influenza A virus H1N1 infected in MDCK cells assessed as inhibition of virus-induced cytopathogenicity after 4 days by colorimetric formazan-based MTS assay; format: functional, organism-based; conditions: 96 h
Influenza A virus [12] = assay: Antiviral activity against Influenza A virus H3N2 infected in MDCK cells assessed as inhibition of virus-induced cytopathogenicity after 4 days by colorimetric formazan-based MTS assay; format: functional, organism-based; conditions: 96 h
Influenza B virus [13] = assay: Antiviral activity against Influenza B virus infected in MDCK cells assessed as inhibition of virus-induced cytopathogenicity after 4 days by colorimetric formazan-based MTS assay; format: functional, organism-based; conditions: 96 h
Human betaherpesvirus 5 = assay: Antiviral activity against Human cytomegalovirus Davis infected in HEL cells assessed as inhibition of virus plaque formation after 4 days; format: functional, organism-based; conditions: Human betaherpesvirus 5, Davis, 96 h
Human alphaherpesvirus 3 [14] = assay: Antiviral activity against […] expressing thymidine kinase infected in HEL cells assessed as reduction of virus plaque formation after 4 days; format: functional, cell-based; conditions: Human alphaherpesvirus 3, strain Oka vaccine, 96 h
Human alphaherpesvirus 3 [15] = assay: Antiviral activity against thymidine kinase-deficient […] infected in HEL cells assessed as reduction of virus plaque formation after 4 days; format: functional, organism-based; conditions: Human alphaherpesvirus 3, 07-1, HEL, 96 h
[16] = test system: Feline infectious peritonitis virus; assay: Antiviral activity against FIPV infected in cat CRFK cells assessed as inhibition of virus-induced cytopathic effect after 4 days by colorimetric formazan-based MTS assay; format: functional, cell-based; conditions: Alphacoronavirus 1, CRFK, 96 h
[17] = test system: Human immunodeficiency virus 1; assay: Antiviral activity against HIV1 infected in human CEM cells assessed as inhibition of virus-induced cytopathic effect after 4 days; format: functional, organism-based; conditions: Human immunodeficiency virus 1, CCRF-CEM, 96 h
In short: (§4)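 CEM T-lymphocytes (~3 × 10^5 cells/ml) were infected with HIV-1 IIIB or HIV-2 ROD at ~100 CCID50, then immediately plated with a range of compound concentrations. Giant cell formation was scored microscopically after 4 days at 37 °C. Cytostatic activity was tested in parallel in uninfected CEM cells.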

[18] = test system: Human immunodeficiency virus 2; assay: Antiviral activity against HIV2 infected in human CEM cells assessed as inhibition of virus-induced cytopathic effect after 4 days; format: functional, organism-based; conditions: Human immunodeficiency virus 2, CCRF-CEM, 96 h; in short: as §4
Heme [19] = assay: Binding affinity to monomeric heme in HEPES buffer at pH 5.6 by spectrophotometric analysis
Heme [20] = assay: Binding affinity to monomeric heme in HEPES buffer at pH 7.5 by spectrophotometric analysis
In short: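 Monomeric hemin (2.4 μM, 40% DMSO in water) was titrated with compound (0–70 μM) added from DMSO stocks, with absorbance read at 402 nm after each addition. Buffer was HEPES (pH 7.4) for the neutral condition and MES ([…]) for the pH 5.6 condition. Stoichiometry was by Job's method and log K by HypSpec fitting.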

mu-oxodimeric heme = assay: Binding affinity to mu-oxo heme in HEPES buffer at pH 5.8 by UV-visible spectrophotometry analysis
[21] = Inhibition of beta-hematin formation assessed as Ferriprotoporphyrin IX biomineralisation at 1 mg/ml after 24 hrs; format: functional
In short: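 Hemin chloride (0.5 mg/ml in DMSO) mixed with 0.5 M sodium acetate buffer pH 4.4 and drug or solvent control, incubated 37 °C for 24 h. Pellet washed with DMSO to remove unreacted hemin, dissolved in 0.1 N NaOH, absorbance read at 405 nm; percent inhibition relative to control. Highest concentration tested 1 mg/ml.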

Nucleic Acid = assay: Binding affinity to calf thymus DNA assessed as change in melting temperature; format: nucleic-acid assay; conditions: Bos taurus
In short: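 CT DNA (151 μM NP) was heated with or without compound at a 5:1 DNA:drug ratio in 40% DMSO/TE buffer pH 7.4 with 0.5 mM NaCl. Absorbance at 260 nm was followed with a 0.5 °C/min ramp to obtain Tm.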

SMILES	IC50 (Plasmodium falciparum [1]) [µM]	Ratio IC50 (Plasmodium falciparum [2])	CC50 (MDCK) [µM]	Ratio CC50/IC50 [3]	EC50 (Human respirovirus 3) [µM]	EC50 (Sindbis virus) [µM]	EC50 (Coxsackievirus B4) [µM]	EC50 (Punta Toro virus) [µM]	EC50 (Human alphaherpesvirus 1 [4]) [µM]	EC50 (Human alphaherpesvirus 2) [µM]	EC50 [5] [µM]	EC50 (Human alphaherpesvirus 1 [6]) [µM]	EC50 [7] [µM]	EC50 [8] [µM]	EC50 (Influenza A virus [9]) [µM]	EC50 (Influenza B virus [10]) [µM]	EC50 (Influenza A virus [11]) [µM]	EC50 (Influenza A virus [12]) [µM]	EC50 (Influenza B virus [13]) [µM]	EC50 (Human betaherpesvirus 5) [µM]	also measured
Cc1nc(NCCCCNc2ccnc3cc(Cl)ccc23)nc(-c2ccccc2[N+](=O)[O-])c1C(=O)OC(C)C	0.0182	0.2	2.3	638	> 20	> 20	> 20	> 20	> 4	> 4	> 4	> 4	> 20	> 20	> 0.8	> 0.8	> 0.8	> 0.8	> 0.8	> 4	EC50 (Human alphaherpesvirus 3 [14]): 4 µM; EC50 (Human alphaherpesvirus 3 [15]): > 4 µM; EC50 [16]: > 20 µM; EC50 [17]: > 2 µM; EC50 [18]: > 2 µM; log Ks (Heme [19]): 4.97; log Ks (Heme [20]): 5.08; log Ks (mu-oxodimeric heme): 6.31; inhibition [21]: 100%; ΔTm (Nucleic Acid): 2.5 °C
CCOC(=O)c1c(C)nc(NCCCCNc2ccnc3cc(Cl)ccc23)nc1-c1ccccc1	0.202	0.129	0.9	34.41	> 100	> 100	> 100	> 100	> 100	> 100	> 100	> 100	> 100	> 100	> 0.16	> 0.16	> 0.16	> 0.16	> 0.16	1.46	EC50 (Human alphaherpesvirus 3 [14]): 4 µM; EC50 (Human alphaherpesvirus 3 [15]): > 20 µM; EC50 [16]: > 4 µM; EC50 [17]: > 2 µM; EC50 [18]: > 2 µM; log Ks (Heme [19]): 5.28; log Ks (Heme [20]): 6.02; log Ks (mu-oxodimeric heme): 6.09; inhibition [21]: 100%; ΔTm (Nucleic Acid): 3 °C
